Laboratory results taken from ChEMBL document CHEMBL1135429, “Arylaminoethyl amides as novel non-covalent cathepsin K inhibitors” (J Med Chem, 2002).

Legend:
[1] = target: Cathepsin S (Homo sapiens, UniProt P25774); test: Inhibition of recombinant human cathepsin S in a fluorescence assay
Outline: (§1)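 Each recombinant human enzyme (cathepsin K, L or S) was assayed separately. IC50 values are the mean of two independent experiments, each performed in duplicate.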

[2] = target: T1, Cathepsin K (Homo sapiens, UniProt P43235); test: Inhibition of recombinant human cathepsin K in fluorescence assay; outline: as §1
T1 sequence (P43235 whole entry): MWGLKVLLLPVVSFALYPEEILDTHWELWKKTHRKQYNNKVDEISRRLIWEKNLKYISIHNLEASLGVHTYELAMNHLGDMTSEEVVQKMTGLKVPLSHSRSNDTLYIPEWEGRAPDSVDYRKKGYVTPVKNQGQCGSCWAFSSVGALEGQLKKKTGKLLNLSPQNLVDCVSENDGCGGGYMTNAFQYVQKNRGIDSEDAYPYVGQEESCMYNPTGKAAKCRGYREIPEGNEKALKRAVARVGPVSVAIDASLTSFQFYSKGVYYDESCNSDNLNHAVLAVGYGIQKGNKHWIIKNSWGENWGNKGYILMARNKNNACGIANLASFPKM

[3] = target: Cathepsin K (Oryctolagus cuniculus); test: Eq. constant (Ki) for inhibition of Cathepsin K was determined by progress curves, following hydrolysis of Z-Phe-Arg- Amc in the absence and presence of compound
[4] = target: Procathepsin L (Homo sapiens, UniProt P07711); test: Inhibition of recombinant human cathepsin L in a fluorescence assay.; outline: as §1
Procathepsin L, sequence (P07711 whole entry): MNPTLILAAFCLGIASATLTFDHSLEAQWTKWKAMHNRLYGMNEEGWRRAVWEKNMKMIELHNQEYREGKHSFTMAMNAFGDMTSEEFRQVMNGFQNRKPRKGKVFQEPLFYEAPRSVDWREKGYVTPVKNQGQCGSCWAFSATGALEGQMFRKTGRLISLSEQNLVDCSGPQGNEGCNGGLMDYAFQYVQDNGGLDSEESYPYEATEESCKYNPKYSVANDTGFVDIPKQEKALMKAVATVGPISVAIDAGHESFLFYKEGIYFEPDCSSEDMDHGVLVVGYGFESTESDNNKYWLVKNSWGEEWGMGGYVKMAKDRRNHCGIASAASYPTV

Cathepsin S, sequence (P25774 whole entry): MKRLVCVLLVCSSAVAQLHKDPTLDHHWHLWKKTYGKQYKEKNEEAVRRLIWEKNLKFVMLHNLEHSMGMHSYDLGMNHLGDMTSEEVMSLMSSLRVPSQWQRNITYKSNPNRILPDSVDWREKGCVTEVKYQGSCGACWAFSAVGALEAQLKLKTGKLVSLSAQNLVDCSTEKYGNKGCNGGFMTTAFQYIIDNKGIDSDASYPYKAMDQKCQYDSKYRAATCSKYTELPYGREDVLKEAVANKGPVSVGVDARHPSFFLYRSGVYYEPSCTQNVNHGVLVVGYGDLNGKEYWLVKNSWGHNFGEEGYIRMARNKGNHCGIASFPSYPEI

| SMILES | IC50 [1] [nM] | IC50 [2] [nM] | Ki [3] [nM] | IC50 [4] [nM] |
| --- | --- | --- | --- | --- |
| COc1ccc(NCCNC(=O)[C@H](CC(C)C)NC(=O)c2ccc(OCc3ccccc3)cc2)cc1 | 9500 | 6 | 15 | > 10000 |
| COc1ccc(NCCNC(=O)[C@H](CC(C)C)NC(=O)c2ccc(C(C)C)cc2)cc1 | 5700 | < 3 | – | 50 |
| CCCc1ccc(C(=O)N[C@@H](CC(C)C)C(=O)NCCNc2ccc(OC)cc2)cc1 | 1200 | < 3 | – | < 30 |

The next lines start with the values.

| IC50 [1] [nM] | IC50 [2] [nM] | Ki [3] [nM] | IC50 [4] [nM] | SMILES |
| --- | --- | --- | --- | --- |
| 190 | 9 | 11 | > 10000 | COc1ccc(NCCNC(=O)[C@H](CC(C)C)NC(=O)c2ncn(-c3cccc(Cl)c3Cl)n2)cc1 |
| 7200 | < 3 | – | 1500 | COc1ccc(NCCNC(=O)[C@H](CC(C)C)NC(=O)c2ccc(C(C)C)cn2)cc1 |
| 1900 | 6 | – | 2300 | COc1ccc(NCCNC(=O)[C@H](CC(C)C)NC(=O)c2ncn(-c3ccccc3Cl)n2)cc1 |
